Experimental findings from ChEMBL document CHEMBL1126717 (J Med Chem, 1993) are described below.

Holding throughout (format): cell-based
One experiment addresses T1, Cyclooxygenase (Rattus norvegicus, UniProt P35355+Q63921).
T1 sequence (P35355 whole entry): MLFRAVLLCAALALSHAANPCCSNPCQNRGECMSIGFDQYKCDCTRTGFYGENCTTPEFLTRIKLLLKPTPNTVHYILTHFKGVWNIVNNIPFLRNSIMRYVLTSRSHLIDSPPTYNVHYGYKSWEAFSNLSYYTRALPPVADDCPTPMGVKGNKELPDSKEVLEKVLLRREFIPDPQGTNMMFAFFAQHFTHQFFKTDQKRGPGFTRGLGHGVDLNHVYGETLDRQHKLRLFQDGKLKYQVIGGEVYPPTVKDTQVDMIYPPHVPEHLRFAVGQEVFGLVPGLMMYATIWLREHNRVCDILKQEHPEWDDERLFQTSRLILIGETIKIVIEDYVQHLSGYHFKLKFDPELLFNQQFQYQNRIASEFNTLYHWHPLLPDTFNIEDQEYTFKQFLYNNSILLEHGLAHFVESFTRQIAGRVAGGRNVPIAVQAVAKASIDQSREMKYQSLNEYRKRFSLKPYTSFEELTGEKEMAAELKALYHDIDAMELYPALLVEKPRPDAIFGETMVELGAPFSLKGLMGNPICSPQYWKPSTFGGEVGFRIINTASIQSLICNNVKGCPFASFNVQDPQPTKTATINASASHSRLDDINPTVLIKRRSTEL
T1 sequence (Q63921 whole entry): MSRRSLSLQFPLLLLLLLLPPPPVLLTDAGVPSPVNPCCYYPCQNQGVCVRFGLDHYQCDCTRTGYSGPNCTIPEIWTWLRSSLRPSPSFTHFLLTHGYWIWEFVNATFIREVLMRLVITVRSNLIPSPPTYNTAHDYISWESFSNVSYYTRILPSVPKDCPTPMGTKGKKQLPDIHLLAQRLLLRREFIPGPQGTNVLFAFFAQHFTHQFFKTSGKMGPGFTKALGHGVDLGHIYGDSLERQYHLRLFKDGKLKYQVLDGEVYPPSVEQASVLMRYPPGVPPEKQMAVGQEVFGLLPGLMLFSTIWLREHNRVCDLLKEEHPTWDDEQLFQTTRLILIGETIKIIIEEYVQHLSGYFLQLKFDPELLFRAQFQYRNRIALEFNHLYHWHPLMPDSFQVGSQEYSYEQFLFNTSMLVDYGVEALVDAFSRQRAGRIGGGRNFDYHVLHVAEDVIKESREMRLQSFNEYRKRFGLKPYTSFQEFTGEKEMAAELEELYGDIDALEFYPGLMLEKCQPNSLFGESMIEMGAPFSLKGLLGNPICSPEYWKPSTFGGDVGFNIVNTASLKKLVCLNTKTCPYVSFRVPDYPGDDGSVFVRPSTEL
Nature of the experiment: Inhibition of Prostaglandin G/H synthase mediated PGF2-alpha formation in rat basophilic leukemia (RBL-1) cells.

The target in experiment [1] is T2, Polyunsaturated fatty acid 5-lipoxygenase (Rattus norvegicus, UniProt P12527).
T2 sequence (P12527 whole entry): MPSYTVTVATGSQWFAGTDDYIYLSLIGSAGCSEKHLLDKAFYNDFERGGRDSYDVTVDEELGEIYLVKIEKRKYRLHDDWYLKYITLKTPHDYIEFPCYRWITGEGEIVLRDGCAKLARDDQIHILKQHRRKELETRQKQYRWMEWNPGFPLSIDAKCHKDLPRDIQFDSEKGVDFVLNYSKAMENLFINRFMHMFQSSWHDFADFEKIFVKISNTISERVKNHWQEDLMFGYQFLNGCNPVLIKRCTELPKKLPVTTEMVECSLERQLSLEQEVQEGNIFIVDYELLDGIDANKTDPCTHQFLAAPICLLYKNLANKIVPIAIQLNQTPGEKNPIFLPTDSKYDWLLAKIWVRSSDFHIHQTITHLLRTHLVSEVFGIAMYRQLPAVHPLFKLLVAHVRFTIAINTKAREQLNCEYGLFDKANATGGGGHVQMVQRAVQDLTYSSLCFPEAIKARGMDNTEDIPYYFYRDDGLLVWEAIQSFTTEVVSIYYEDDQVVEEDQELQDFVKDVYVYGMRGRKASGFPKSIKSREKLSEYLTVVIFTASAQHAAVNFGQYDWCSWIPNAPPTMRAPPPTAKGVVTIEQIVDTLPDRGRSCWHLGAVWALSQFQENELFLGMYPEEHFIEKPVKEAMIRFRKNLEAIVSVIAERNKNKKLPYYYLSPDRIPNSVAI
In words: Inhibition 5-lipoxygenase mediated LTB4 formation in rat basophilic leukemia (RBL-1) cells. In short, it runs like this:
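Washed in cold PBS pH 7.4 and resuspended at 2 × 10⁶ cells/mL in PBS with 1.0 mM calcium. Preincubated with test agent in 1% DMSO for 10 min at room temperature, then stimulated with A23187 (5 μM) for 7 min at 37 °C. LTB₄ in the supernatant measured by RIA. Percent inhibition taken against vehicle; IC₅₀ by linear regression on log concentration.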

Experiment [2] deals with T3, Polyunsaturated fatty acid 5-lipoxygenase (Rattus norvegicus) (UniProt P12527).
T3 sequence (whole entry): T2 sequence (P12527 whole entry)
Nature of the experiment: Inhibition of LTB4 in whole cell 5-lipoxygenase assay in an intact rat basophilic leukemia (RBL-1) cell line at 16 uM. The gist of the method:
(§1)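 RBL-1 cells grown at 37 °C in suspension in MEM with 12% FBS under 5% CO₂. Washed in cold PBS pH 7.4 and resuspended at 2 × 10⁶ cells/mL in PBS with 1.0 mM calcium. Preincubated with test agent in 1% DMSO for 10 min at room temperature, then stimulated with A23187 (5 μM) for 7 min at 37 °C. LTB₄ in the supernatant measured by RIA. Percent inhibition taken against vehicle; IC₅₀ by linear regression on log concentration.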

The target in experiment [3] is T4, Cyclooxygenase (Rattus norvegicus) (UniProt P35355+Q63921). In words: Inhibition of PGF2-alpha formation in Prostaglandin G/H synthase assay in an intact rat basophilic leukemia (RBL-1) cell line at 16 uM. The gist of the method: (§2)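 RBL-1 suspension cultures (MEM, 12% FBS, 37 °C, 5% CO₂) were washed in PBS and held at 2 × 10⁶ cells/mL in PBS containing 1.0 mM Ca. Cells were exposed to compound in 1% DMSO for 10 min at room temperature, then to 5 μM A23187 for 7 min at 37 °C, and chilled on ice to stop. PGF₂α in the supernatant was measured by RIA. Percent inhibition was calculated relative to vehicle-treated cells.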

Experiment [4] has as its target T3, Polyunsaturated fatty acid 5-lipoxygenase (Rattus norvegicus). In words: Inhibition of LTB4 in whole cell 5-lipoxygenase assay in an intact rat basophilic leukemia (RBL-1) cell line at 10 uM. The gist of the method:
as §1

In experiment [5] the target is T4, Cyclooxygenase (Rattus norvegicus). Nature of the experiment: Inhibition of PGF2-alpha formation in Prostaglandin G/H synthase assay in an intact rat basophilic leukemia (RBL-1) cell line at 10 uM. The gist of the method: as §2
Experiment [6] has as its target T3, Polyunsaturated fatty acid 5-lipoxygenase (Rattus norvegicus). In words: Inhibition of LTB4 in whole cell 5-lipoxygenase assay in an intact rat basophilic leukemia (RBL-1) cell line. In short, it runs like this: as §1

SMILES strings stand for the structures.

A word on the IC50: it is the concentration that inhibits the measured activity by half. Low readings indicate greater potency, high ones weaker potency. `Cc1ccc(Cl)c(Nc2ccccc2-c2nnc(NC#N)o2)c1Cl` gave a half-maximal inhibitory concentration (IC50) at Cyclooxygenase of 250 nM.
On to `N#CNc1nnc(-c2ccccc2Nc2cccc(C(F)(F)F)c2)s1`, for which the IC50 in experiment [1] came to 1700 nM; on Cyclooxygenase it was 2600 nM.
The like results for `Cn1c(S)nnc1-c1ccccc1Nc1cccc(C(F)(F)F)c1` were, in that order, 12000 nM and 30000 nM.
In the case of `Cc1ccc(Cl)c(Nc2ccccc2-c2nnc(S)s2)c1Cl`, the concentration for half-maximal inhibition (IC50) at Cyclooxygenase is 1700 nM.
`N#CNc1nnc(-c2ccccc2Nc2cccc(C(F)(F)F)c2)o1` showed a half-maximal inhibitory concentration (IC50) against Cyclooxygenase of 1000 nM.
A word on the inhibition: it is the change of the read-out against control, counted positive when it falls. Low readings indicate a response near the control, high ones a response far below the control. As for `Cc1ccc(Cl)c(Nc2ccccc2-c2n[nH]c(S)n2)c1Cl`, the inhibition in experiment [2] and in experiment [3] was below 40% each time.
For the compound `Cc1ccc(Cl)c(Nc2ccccc2-c2nnc(S)n2C)c1Cl`, the figures for the inhibition in experiment [2] and in experiment [3] were 86% and below 40%, respectively.
Take `Oc1n[nH]c(-c2ccccc2Nc2cccc(C(F)(F)F)c2)n1`: the inhibition in experiment [4] and in experiment [5] was below 40% each time.
Take `FC(F)(F)c1cccc(Nc2ccccc2-c2n[nH]c(S)n2)c1`: the inhibition in experiment [2] is below 40%.
For `Cc1ccc(Cl)c(Nc2ccccc2-c2nnc(N)o2)c1Cl`, the figures for the inhibition in experiment [4] and in experiment [5] were 45% and below 40%, respectively.
Regarding `Cn1c(O)nnc1-c1ccccc1Nc1cccc(C(F)(F)F)c1`, the inhibition in experiment [2] and in experiment [3] was below 40% each time.
On to `Cc1ccc(Cl)c(Nc2ccccc2-c2nnc(N)s2)c1Cl`, for which the IC50 in experiment [1] came out at 690 nM; at Cyclooxygenase, 6100 nM.
On Cyclooxygenase, `Nc1nnc(-c2ccccc2Nc2cccc(C(F)(F)F)c2)o1` returned a 50% inhibitory concentration (IC50) of 7100 nM.
Take `Cc1ccc(Cl)c(Nc2ccccc2-c2nnc(O)n2C)c1Cl`: the inhibition in experiment [2] and in experiment [3] was below 40% throughout.
For the compound `Cc1ccc(Cl)c(Nc2ccccc2-c2nnc(NC#N)s2)c1Cl`, the IC50 came out at 290 nM in experiment [1] and 1900 nM at Cyclooxygenase.
In experiment [6], `Oc1nnc(-c2ccccc2Nc2cccc(C(F)(F)F)c2)s1` gave an IC50 of 7400 nM.
`Nc1nnc(-c2ccccc2Nc2cccc(C(F)(F)F)c2)s1` yielded an IC50 at Cyclooxygenase of 11000 nM.
